# Assays:
# Type in all cases: functional
# UACC-62 [1] = assay: Cytotoxicity against human UACC62 cells
# Procedure, shortened: (§1)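 Five-dose in vitro screen across the full sixty-cell human tumour line panel. Three response parameters were derived from the dose-response data: GI50, TGI and LC50, expressed in μM/l.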
# IGROV-1 = assay: Cytotoxicity against human IGROV1 cells
# HL-60(TB) = assay: Cytotoxicity against human HL-60(TB) cells
# Procedure, shortened: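 Run in the sixty human tumour cell line panel. The primary screen reports percent growth of treated cells, expressed as percentage growth inhibition. Compounds meeting the threshold inhibition criteria go on to the full-panel 5-dose assay, which gives three response parameters (GI50, TGI, LC50) in μM.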
# PC-3 = assay: Cytotoxicity against human PC3 cells
# Procedure, shortened: (§2)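 Five-dose in vitro screen on the full sixty human tumour cell line panel. Three response parameters derived per cell line: GI50, TGI and LC50, given in μM.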
# SNB-19 = assay: Cytotoxicity against human SNB19 cells; procedure, shortened: as §2
# Pseudomonas aeruginosa = assay: Antibacterial activity against Pseudomonas aeruginosa ATCC 9027 assessed as diameter of inhibition zone at 1 mg/ml after 24 hrs by cup diffusion method (reference value: 16 mm); settings: ATCC 9027, 24 h, read-out: DIZ
# HCC 2998 = assay: Cytotoxicity against human HCC2998 cells
# Hs-578T = assay: Cytotoxicity against human Hs578T cells
# UACC-257 = assay: Cytotoxicity against human UACC257 cells; procedure, shortened: as §1
# CAKI-1 = assay: Cytotoxicity against human Caki1 cells assessed as growth inhibition at 10 uM; settings: read-out: GI
# MDA-MB-231 = assay: Cytotoxicity against human MDA-MB-231 cells; procedure, shortened: as §2
# T47D [2] = assay: Cytotoxicity against human T47D cells assessed as growth inhibition at 10 uM; settings: read-out: GI
# Procedure, shortened: (§3)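 Single-dose screen on human tumour cell lines. Growth of treated cells is expressed as percent of untreated growth, plotted as a mean graph, and reported as percent growth inhibition.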
# U-251 = assay: Cytotoxicity against human U251 cells; procedure, shortened: as §1
# MOLT-4 = assay: Cytotoxicity against human MOLT4 cells; procedure, shortened: as §2
# BT-549 = assay: Cytotoxicity against human BT549 cells assessed as growth inhibition at 10 uM; settings: read-out: GI
# NCI-H226 = assay: Cytotoxicity against human NCI-H226 cells; procedure, shortened: as §2
# UO-31 = assay: Cytotoxicity against human UO31 cells; procedure, shortened: as §1
# MDA-MB-468 = assay: Cytotoxicity against human MDA-MB-468 cells assessed as growth inhibition at 10 uM; settings: read-out: GI; procedure, shortened: as §3
# SK-MEL-5 = assay: Cytotoxicity against human SK-MEL-5 cells; procedure, shortened: as §2
# OVCAR-5 = assay: Cytotoxicity against human OVCAR5 cells; procedure, shortened: as §2
# HOP-62 [3] = assay: Cytotoxicity against human HOP62 cells assessed as growth inhibition at 10 uM; settings: read-out: GI
# SNB-75 [4] = assay: Cytotoxicity against human SNB75 cells assessed as growth inhibition at 10 uM; settings: read-out: GI; procedure, shortened: as §3
# HOP-62 [5] = assay: Cytotoxicity against human HOP62 cells
# M14 = assay: Cytotoxicity against human M14 cells
# HOP-92 = assay: Cytotoxicity against human HOP92 cells assessed as growth inhibition at 10 uM; settings: read-out: GI
# Staphylococcus aureus = assay: Antibacterial activity against Staphylococcus aureus ATCC 6538P assessed as diameter of inhibition zone at 1 mg/ml after 24 hrs by cup diffusion method (reference value: 15 mm); settings: read-out: DIZ
# A549 = assay: Cytotoxicity against human A549/ATCC cells
# NCI-H522 = assay: Cytotoxicity against human NCI-H522 cells; procedure, shortened: as §2
# SF-295 = assay: Cytotoxicity against human SF295 cells; procedure, shortened: as §2
# MCF7 [6] = assay: Cytotoxicity against human MCF7 cells assessed as growth inhibition at 10 uM; settings: read-out: GI; procedure, shortened: as §3
# A498 = assay: Cytotoxicity against human A498 cells assessed as growth inhibition at 10 uM; settings: read-out: GI
# DU-145 = assay: Cytotoxicity against human DU145 cells
# T47D [7] = assay: Cytotoxicity against human T47D cells; procedure, shortened: as §2
# MCF7 [8] = assay: Cytotoxicity against human MCF7 cells; procedure, shortened: as §2
# OVCAR-3 = assay: Cytotoxicity against human OVCAR3 cells; procedure, shortened: as §2
# NCI-H23 = assay: Cytotoxicity against human NCI-H23 cells; procedure, shortened: as §2
# UACC-62 [9] = assay: Cytotoxicity against human UACC62 cells assessed as growth inhibition at 10 uM; settings: read-out: GI
# Procedure, shortened: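 Single-dose screen in a sixty-cell human tumour line panel; percent growth of treated cells relative to untreated was read and reported as percentage growth inhibition, shown as a mean graph. Compounds meeting the threshold inhibition criteria went on to five-dose testing.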
# SNB-75 [10] = assay: Cytotoxicity against human SNB75 cells; procedure, shortened: as §2
# [11] = read-out: LC50 (the source's name)
compound,measurement,setting,value
N#Cc1c(-c2ccccc2)nc(SCC2CO2)nc1N1CCOCC1 (stereo not given),GI50,UACC-62 [1],3.12 µM
same,TGI,UACC-62 [1],75.5 µM
same,CC50,UACC-62 [1]; [11],> 100 µM
same,GI50,IGROV-1,1.79 µM
same,TGI,IGROV-1,23.3 µM
same,CC50,IGROV-1; [11],> 100 µM
same,GI50,HL-60(TB),34.1 µM
same,TGI,HL-60(TB),> 100 µM
same,CC50,HL-60(TB); [11],> 100 µM
same,GI50,PC-3,22.1 µM
same,TGI,PC-3,> 100 µM
same,CC50,PC-3; [11],> 100 µM
same,GI50,SNB-19,84.5 µM
same,TGI,SNB-19,> 100 µM
same,CC50,SNB-19; [11],> 100 µM
same,zone of inhibition at 1000 µg/mL,Pseudomonas aeruginosa,17 mm
same,GI50,HCC 2998,0.253 µM
same,TGI,HCC 2998,18.2 µM
same,CC50,HCC 2998; [11],> 100 µM
same,GI50,Hs-578T,1.15 µM
same,TGI,Hs-578T,6.09 µM
same,CC50,Hs-578T; [11],> 100 µM
same,GI50,UACC-257,50.7 µM
same,TGI,UACC-257,> 100 µM
same,CC50,UACC-257; [11],> 100 µM
same,inhibition of growth at 10 µM,CAKI-1,61.4%
same,GI50,MDA-MB-231,10 µM
same,TGI,MDA-MB-231,> 100 µM
same,CC50,MDA-MB-231; [11],> 100 µM
same,inhibition of growth at 10 µM,T47D [2],84.6%
same,GI50,U-251,22.1 µM
same,TGI,U-251,> 100 µM
same,CC50,U-251; [11],> 100 µM
same,GI50,MOLT-4,28.9 µM
same,TGI,MOLT-4,> 100 µM
same,CC50,MOLT-4; [11],> 100 µM
same,inhibition of growth at 10 µM,BT-549,88.6%
same,GI50,NCI-H226,10.1 µM
same,TGI,NCI-H226,> 100 µM
same,CC50,NCI-H226; [11],> 100 µM
same,GI50,UO-31,7.57 µM
same,TGI,UO-31,> 100 µM
same,CC50,UO-31; [11],> 100 µM
same,inhibition of growth at 10 µM,MDA-MB-468,44.1%
same,GI50,SK-MEL-5,17 µM
same,TGI,SK-MEL-5,> 100 µM
same,CC50,SK-MEL-5; [11],> 100 µM
same,GI50,OVCAR-5,1.7 µM
same,TGI,OVCAR-5,> 100 µM
same,CC50,OVCAR-5; [11],> 100 µM
same,inhibition of growth at 10 µM,HOP-62 [3],45.7%
same,inhibition of growth at 10 µM,SNB-75 [4],65.9%
same,GI50,HOP-62 [5],4.34 µM
same,TGI,HOP-62 [5],75.3 µM
same,CC50,HOP-62 [5]; [11],> 100 µM
same,GI50,M14,11.9 µM
same,TGI,M14,> 100 µM
same,CC50,M14; [11],> 100 µM
same,inhibition of growth at 10 µM,HOP-92,81.7%
same,zone of inhibition at 1000 µg/mL,Staphylococcus aureus,15 mm
same,GI50,A549,27.9 µM
same,TGI,A549,> 100 µM
same,CC50,A549; [11],> 100 µM
same,GI50,NCI-H522,72.5 µM
same,TGI,NCI-H522,> 100 µM
same,CC50,NCI-H522; [11],> 100 µM
same,GI50,SF-295,1.46 µM
same,TGI,SF-295,20.4 µM
same,CC50,SF-295; [11],> 100 µM
same,inhibition of growth at 10 µM,MCF7 [6],55.2%
same,inhibition of growth at 10 µM,A498,115%
same,GI50,DU-145,13.4 µM
same,TGI,DU-145,> 100 µM
same,CC50,DU-145; [11],> 100 µM
same,GI50,T47D [7],3.59 µM
same,TGI,T47D [7],22.5 µM
same,CC50,T47D [7]; [11],> 100 µM
same,GI50,MCF7 [8],3.92 µM
same,TGI,MCF7 [8],> 100 µM
same,CC50,MCF7 [8]; [11],> 100 µM
same,GI50,OVCAR-3,4.19 µM
same,TGI,OVCAR-3,47.8 µM
same,CC50,OVCAR-3; [11],> 100 µM
same,GI50,NCI-H23,4.48 µM
same,TGI,NCI-H23,> 100 µM
same,CC50,NCI-H23; [11],> 100 µM
same,inhibition of growth at 10 µM,UACC-62 [9],48.1%
same,GI50,SNB-75 [10],2.15 µM
same,TGI,SNB-75 [10],68.2 µM
same,CC50,SNB-75 [10]; [11],> 100 µM

# Reference: ChEMBL document CHEMBL2413060, “Synthesis, biological evaluation and molecular docking studies of some pyrimidine derivatives” (2013)
